Assay results as given in the M2OR odorant receptor database.

Experiments:
Details in all cases: stereoisomer not certain
UniProt A2ATE5 = molecular target: T1, UniProt A2ATE5
T1 sequence (whole entry): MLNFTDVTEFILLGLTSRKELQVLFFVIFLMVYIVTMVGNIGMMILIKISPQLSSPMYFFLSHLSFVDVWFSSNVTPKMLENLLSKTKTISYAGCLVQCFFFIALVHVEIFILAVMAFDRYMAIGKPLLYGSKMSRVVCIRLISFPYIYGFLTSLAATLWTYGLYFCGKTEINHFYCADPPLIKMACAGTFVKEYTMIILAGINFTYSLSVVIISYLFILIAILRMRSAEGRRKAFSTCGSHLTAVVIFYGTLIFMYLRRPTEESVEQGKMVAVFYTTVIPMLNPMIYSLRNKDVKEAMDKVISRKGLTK
Outline: (§1)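 Values were gathered from published papers (main text and supplementary material), with extra details requested from the original authors when needed, and checked for typos and inconsistencies. Each receptor–molecule pair is called responsive (active) if the original authors judged the measured signal statistically different from baseline, and non-responsive (inactive) otherwise. Assay methods varied by source, often transient mammalian cell-line luciferase assays. Recorded details include cell line, G-protein, co-transfected protein and tags.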

UniProt A2AVB0 = molecular target: T2, UniProt A2AVB0
T2 sequence (whole entry): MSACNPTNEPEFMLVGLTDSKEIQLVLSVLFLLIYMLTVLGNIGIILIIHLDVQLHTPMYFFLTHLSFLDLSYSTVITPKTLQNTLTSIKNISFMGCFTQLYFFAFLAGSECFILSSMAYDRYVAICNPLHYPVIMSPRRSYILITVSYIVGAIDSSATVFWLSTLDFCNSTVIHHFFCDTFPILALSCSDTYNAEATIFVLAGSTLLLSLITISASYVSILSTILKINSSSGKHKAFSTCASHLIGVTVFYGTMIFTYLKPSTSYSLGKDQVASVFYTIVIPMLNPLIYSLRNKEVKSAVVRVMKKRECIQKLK
Outline: as §1

UniProt E9PVX1 = molecular target: T3, UniProt E9PVX1
T3 sequence (whole entry): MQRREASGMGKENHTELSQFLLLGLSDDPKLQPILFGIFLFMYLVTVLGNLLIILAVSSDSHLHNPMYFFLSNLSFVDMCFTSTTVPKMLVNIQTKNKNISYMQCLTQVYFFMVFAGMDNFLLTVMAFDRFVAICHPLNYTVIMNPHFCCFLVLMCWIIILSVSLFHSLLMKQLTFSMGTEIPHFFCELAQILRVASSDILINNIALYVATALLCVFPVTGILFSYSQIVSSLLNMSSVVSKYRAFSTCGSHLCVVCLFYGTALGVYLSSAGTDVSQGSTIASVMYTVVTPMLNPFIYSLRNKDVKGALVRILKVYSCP
Outline: as §1

UniProt E9PZ66 = molecular target: T4, UniProt E9PZ66
T4 sequence (whole entry): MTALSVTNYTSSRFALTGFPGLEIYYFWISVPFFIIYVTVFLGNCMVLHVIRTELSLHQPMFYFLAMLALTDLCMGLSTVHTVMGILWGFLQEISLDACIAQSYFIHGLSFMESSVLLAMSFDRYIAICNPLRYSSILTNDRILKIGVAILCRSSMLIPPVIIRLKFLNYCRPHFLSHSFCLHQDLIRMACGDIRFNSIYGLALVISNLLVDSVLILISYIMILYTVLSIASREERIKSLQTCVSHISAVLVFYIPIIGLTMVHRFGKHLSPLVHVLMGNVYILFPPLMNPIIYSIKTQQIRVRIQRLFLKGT
Outline: as §1

UniProt E9Q4X7 = molecular target: T5, UniProt E9Q4X7
T5 sequence (whole entry): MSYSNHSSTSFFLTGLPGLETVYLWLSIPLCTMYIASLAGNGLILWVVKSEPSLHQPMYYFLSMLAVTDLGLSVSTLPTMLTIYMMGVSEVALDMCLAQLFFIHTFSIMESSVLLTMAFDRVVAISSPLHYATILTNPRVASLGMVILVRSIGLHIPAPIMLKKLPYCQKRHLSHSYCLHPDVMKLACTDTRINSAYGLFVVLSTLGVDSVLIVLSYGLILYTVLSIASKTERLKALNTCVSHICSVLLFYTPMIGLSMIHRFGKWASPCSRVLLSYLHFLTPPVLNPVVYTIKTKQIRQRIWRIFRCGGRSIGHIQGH
Outline: as §1

UniProt E9Q546 = molecular target: T6, UniProt E9Q546
T6 sequence (whole entry): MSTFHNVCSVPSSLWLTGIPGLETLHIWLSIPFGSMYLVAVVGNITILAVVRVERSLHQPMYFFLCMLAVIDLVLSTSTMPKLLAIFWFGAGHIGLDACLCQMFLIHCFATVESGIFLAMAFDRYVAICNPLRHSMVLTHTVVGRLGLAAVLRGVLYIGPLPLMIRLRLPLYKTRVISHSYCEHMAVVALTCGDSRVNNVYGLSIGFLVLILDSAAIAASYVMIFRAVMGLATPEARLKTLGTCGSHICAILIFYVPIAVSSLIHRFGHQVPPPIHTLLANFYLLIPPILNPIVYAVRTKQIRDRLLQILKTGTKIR
Outline: as §1

UniProt E9Q6Z7 = molecular target: T7, UniProt E9Q6Z7
T7 sequence (whole entry): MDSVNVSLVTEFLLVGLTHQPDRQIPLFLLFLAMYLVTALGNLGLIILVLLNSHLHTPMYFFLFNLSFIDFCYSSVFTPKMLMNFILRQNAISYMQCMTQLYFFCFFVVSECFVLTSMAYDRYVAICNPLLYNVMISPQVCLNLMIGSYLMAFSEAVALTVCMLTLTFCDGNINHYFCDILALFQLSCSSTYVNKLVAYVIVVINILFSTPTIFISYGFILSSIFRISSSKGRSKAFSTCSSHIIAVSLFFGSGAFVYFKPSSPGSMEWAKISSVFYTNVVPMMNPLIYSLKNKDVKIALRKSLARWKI
Outline: as §1

Measured: odorant receptor agonist call

C=CC(C)=CCC=C(C)CCC=C(C)C
inactive: UniProt A2ATE5 | UniProt A2AVB0 | UniProt E9PVX1 | UniProt E9PZ66 | UniProt E9Q4X7 | UniProt E9Q546 | UniProt E9Q6Z7

CC(C)CCN
inactive: UniProt A2ATE5 | UniProt A2AVB0 | UniProt E9PVX1 | UniProt E9PZ66 | UniProt E9Q4X7 | UniProt E9Q546 | UniProt E9Q6Z7

C=C(C)C1CC=C(C)CC1 (configuration not stated)
inactive: UniProt A2ATE5 | UniProt A2AVB0 | UniProt E9PVX1 | UniProt E9PZ66 | UniProt E9Q4X7 | UniProt E9Q546 | UniProt E9Q6Z7

CCCCCCC(=O)OCCCC
inactive: UniProt A2ATE5 | UniProt A2AVB0 | UniProt E9PVX1 | UniProt E9PZ66 | UniProt E9Q4X7 | UniProt E9Q546 | UniProt E9Q6Z7

OCCCCCCCCCO
inactive: UniProt A2ATE5 | UniProt A2AVB0 | UniProt E9PVX1 | UniProt E9PZ66 | UniProt E9Q4X7 | UniProt E9Q546 | UniProt E9Q6Z7

c1ccc2ncccc2c1
inactive: UniProt A2ATE5 | UniProt A2AVB0 | UniProt E9PVX1 | UniProt E9PZ66 | UniProt E9Q4X7 | UniProt E9Q546 | UniProt E9Q6Z7

CCOC(=O)C(C)CC (configuration not stated)
inactive: UniProt A2ATE5 | UniProt A2AVB0 | UniProt E9PVX1 | UniProt E9PZ66 | UniProt E9Q4X7 | UniProt E9Q546 | UniProt E9Q6Z7

CCCCCCCCCCOC(C)=O
inactive: UniProt A2ATE5 | UniProt A2AVB0 | UniProt E9PVX1 | UniProt E9PZ66 | UniProt E9Q4X7 | UniProt E9Q546 | UniProt E9Q6Z7

O=C([O-])CCCCCCC(=O)[O-].[H+].[H+]
inactive: UniProt A2ATE5 | UniProt A2AVB0 | UniProt E9PVX1 | UniProt E9PZ66 | UniProt E9Q4X7 | UniProt E9Q546 | UniProt E9Q6Z7

CC(=O)C1(C)CC2=C(CCCC2(C)C)CC1C (configuration not stated)
inactive: UniProt A2ATE5 | UniProt A2AVB0 | UniProt E9PVX1 | UniProt E9PZ66 | UniProt E9Q4X7 | UniProt E9Q546 | UniProt E9Q6Z7

Cc1ccc(C(C)C)cc1
inactive: UniProt A2ATE5 | UniProt A2AVB0 | UniProt E9PVX1 | UniProt E9PZ66 | UniProt E9Q4X7 | UniProt E9Q546 | UniProt E9Q6Z7

CCOC(=O)CC(C)C
inactive: UniProt A2ATE5 | UniProt A2AVB0 | UniProt E9PVX1 | UniProt E9PZ66 | UniProt E9Q4X7 | UniProt E9Q546 | UniProt E9Q6Z7

CC(CC=O)CCCC(C)(C)O (configuration not stated)
inactive: UniProt A2ATE5 | UniProt A2AVB0 | UniProt E9PVX1 | UniProt E9PZ66 | UniProt E9Q4X7 | UniProt E9Q546 | UniProt E9Q6Z7

CC=Cc1ccc(OC)cc1
inactive: UniProt A2ATE5 | UniProt A2AVB0 | UniProt E9PVX1 | UniProt E9PZ66 | UniProt E9Q4X7 | UniProt E9Q546 | UniProt E9Q6Z7

CCCO
inactive: UniProt A2ATE5 | UniProt A2AVB0 | UniProt E9PVX1 | UniProt E9PZ66 | UniProt E9Q4X7 | UniProt E9Q546 | UniProt E9Q6Z7

CC(=O)OCc1ccc2c(c1)OCO2
inactive: UniProt A2ATE5 | UniProt A2AVB0 | UniProt E9PVX1 | UniProt E9PZ66 | UniProt E9Q4X7 | UniProt E9Q546 | UniProt E9Q6Z7
